ChEMBL document CHEMBL3085699, “Design, synthesis, and biological evaluation of indole-2-carboxamides: a promising class of antituberculosis agents” (J Med Chem, 2013)
≈ marks a conversion by molar mass, not a printed value.

Assays:
[1] = Intrinsic clearance in mouse liver microsomes by LC/MS/MS analysis; assay type: ADME, Microsome; conditions: read-out: CLH
Outline: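 Compound depletion in liver microsomes of the named species, measured by LC/MS/MS. In vitro half-life gave hepatic extraction ratio and predicted metabolic clearance.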

[2] = system: Mycobacterium tuberculosis; assay: Antimicrobial activity against Mycobacterium tuberculosis H37Rv ATCC 27294 after 5 days by three-fold serial dilution assay; assay type: functional; conditions: H37Rv ATCC 27294, 120 h
Outline: (§1)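 H37Rv grown in 7H9 broth with 0.05% Tween 80 and 10% ADS. Compounds in 90% DMSO, three-fold serially diluted in duplicate. Early-log culture diluted to OD600 0.02 was added, then incubated at 37 °C for 5 days. Growth read by absorbance. MIC50 (50% growth inhibition) taken from non-linear curve fits. Isoniazid ran as internal control in every assay.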

[3] = Aqueous solubility of the compound at pH 6.8 after 24 hrs by high-throughput equilibrium solubility assay; assay type: physicochemical; conditions: buffer
Outline: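 Miniaturized shake-flask equilibrium method. DMSO stock removed by centrifugal evaporation, aqueous buffer added, shaken 24 h. Plunger pushed through a filter membrane, shaken a further 30 min, and filtrate quantified by HPLC.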

[4] = system: Mycobacterium tuberculosis; assay: Ratio of isoniazid MIC50 to compound MIC50 against Mycobacterium tuberculosis H37Rv ATCC 27294; assay type: functional; outline: as §1

Row | SMILES | microsomal CLint [1] | MIC50 [2] | solubility thermodynamic at 24 h [3] | Ratio [4]
1 | CC1CCC(NC(=O)c2cc3c(Cl)cccc3[nH]2)CC1 (configuration not stated) | 462 µL/min/mg | 0.19 µM (≈ 0.0553 µg/mL) | – | –
2 | CC1CCC(NC(=O)c2cc3cc(Cl)ccc3[nH]2)CC1 (configuration not stated) | 122 µL/min/mg | 1.29 µM (≈ 0.375 µg/mL) | – | –
3 | CC1CCC(NC(=O)c2cc3c(F)cc(F)cc3[nH]2)CC1 (configuration not stated) | 866 µL/min/mg | 0.3 µM (≈ 0.0877 µg/mL) | < 4 µM | –
4 | NNC(=O)c1ccncc1 [ISONIAZID] | – | 0.33 µM (≈ 0.0453 µg/mL) | – | –
5 | Cc1cc(C)c2cc(C(=O)N[C@@H]3CCCC[C@@H]3C)[nH]c2c1 | 433 µL/min/mg | 0.079 µM (≈ 0.0225 µg/mL) | < 4 µM | 4
6 | CCC(C)NC(=O)c1cc2c(C)cc(C)cc2[nH]1 (configuration not stated) | – | 9.33 µM (≈ 2.28 µg/mL) | 22 µM (≈ 5.38 µg/mL) | –
7 | CC1CCC(NC(=O)c2cc3cc(Cl)c(Cl)cc3[nH]2)CC1 (configuration not stated) | 73.3 µL/min/mg | 0.16 µM (≈ 0.052 µg/mL) | – | –
8 | CC1CCC(NC(=O)c2cc3ccc(Cl)c(Cl)c3[nH]2)CC1 (configuration not stated) | 308 µL/min/mg | 0.97 µM (≈ 0.315 µg/mL) | – | –
9 | Cc1cc2[nH]c(C(=O)N[C@@H]3CCCC[C@@H]3C)cc2c(C)n1 | – | > 20 µM | – | –
10 | Cc1cc(C)c2cc(C(=O)NC3CCCCCC3)[nH]c2c1 | – | 0.1 µM (≈ 0.0284 µg/mL) | < 4 µM | –
11 | CC1CCC(NC(=O)c2cc3c(Cl)c(Cl)ccc3[nH]2)CC1 (configuration not stated) | 60.8 µL/min/mg | 0.22 µM (≈ 0.0716 µg/mL) | – | –
12 | Cc1cc(C)c2nc(C(=O)N[C@@H]3CCCC[C@@H]3C)[nH]c2c1 | – | > 20 µM | – | –
13 | Cc1cc(C)c2cc(C(=O)N(C)C3CCCCC3)[nH]c2c1 | – | > 20 µM | – | –
14 | C[C@H]1CC[C@@H](NC(=O)c2cc3c(Cl)cc(Cl)cc3[nH]2)CC1 | 47 µL/min/mg | 0.18 µM (≈ 0.0585 µg/mL) | < 4 µM | –
15 | CC1CCC(NC(=O)c2cc3cc(Cl)cc(Cl)c3[nH]2)CC1 (configuration not stated) | 187 µL/min/mg | 0.41 µM (≈ 0.133 µg/mL) | – | –
16 | Cc1cc(C)c2c(c1)NC(C(=O)N[C@@H]1CCCC[C@@H]1C)C2 (some centres not stated) | – | 1.24 µM (≈ 0.355 µg/mL) | < 4 µM | –
17 | Cc1cc(C)c2cc(C(=O)NCCC(C)C)[nH]c2c1 | – | 3.26 µM (≈ 0.842 µg/mL) | – | –
18 | Cc1cc(C)c2cc(C(=O)NC3CCN(C)CC3)[nH]c2c1 | – | > 20 µM | > 10000 µM | –
19 | CCC(CC)NC(=O)c1cc2c(C)cc(C)cc2[nH]1 | – | 4.33 µM (≈ 1.12 µg/mL) | < 4 µM | –
20 | Cc1cc(C)c2cc(C(=O)NC3CCOCC3)[nH]c2c1 | – | > 20 µM | 17 µM (≈ 4.63 µg/mL) | –
21 | CC1CCC(NC(=O)c2cc3c(Cl)cc(F)cc3[nH]2)CC1 (configuration not stated) | 77 µL/min/mg | 0.18 µM (≈ 0.0556 µg/mL) | < 4 µM | –
